“Also recorded” adds a separate entry of the source.
Tests used:
[1] = biological target: T1, EsemOR3 (Eriocrania semipurpurella, UniProt A0A2H4NT95); test: Fluorescent calcium assay, HEK293 cells expressing EsemOrco and EsemOR3; type: cell-based; conditions: for Response of EsemOR3-expressing cells in screening: compounds screened at 30 µM
T1 sequence (A0A2H4NT95 1-441): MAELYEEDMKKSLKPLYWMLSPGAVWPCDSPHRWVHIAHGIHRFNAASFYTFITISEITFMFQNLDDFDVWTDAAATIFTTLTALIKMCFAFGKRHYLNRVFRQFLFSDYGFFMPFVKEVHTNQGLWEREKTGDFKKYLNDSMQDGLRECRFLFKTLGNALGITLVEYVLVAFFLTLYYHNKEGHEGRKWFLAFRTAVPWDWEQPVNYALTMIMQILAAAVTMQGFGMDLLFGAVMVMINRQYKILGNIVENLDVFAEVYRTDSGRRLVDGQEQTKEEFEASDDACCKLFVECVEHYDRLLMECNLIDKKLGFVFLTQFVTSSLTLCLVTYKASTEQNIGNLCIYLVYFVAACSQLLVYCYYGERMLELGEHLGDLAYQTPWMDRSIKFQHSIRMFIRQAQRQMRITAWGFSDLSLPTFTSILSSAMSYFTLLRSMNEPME
T1 sequence (A0A2H4NT96 1-482 partner): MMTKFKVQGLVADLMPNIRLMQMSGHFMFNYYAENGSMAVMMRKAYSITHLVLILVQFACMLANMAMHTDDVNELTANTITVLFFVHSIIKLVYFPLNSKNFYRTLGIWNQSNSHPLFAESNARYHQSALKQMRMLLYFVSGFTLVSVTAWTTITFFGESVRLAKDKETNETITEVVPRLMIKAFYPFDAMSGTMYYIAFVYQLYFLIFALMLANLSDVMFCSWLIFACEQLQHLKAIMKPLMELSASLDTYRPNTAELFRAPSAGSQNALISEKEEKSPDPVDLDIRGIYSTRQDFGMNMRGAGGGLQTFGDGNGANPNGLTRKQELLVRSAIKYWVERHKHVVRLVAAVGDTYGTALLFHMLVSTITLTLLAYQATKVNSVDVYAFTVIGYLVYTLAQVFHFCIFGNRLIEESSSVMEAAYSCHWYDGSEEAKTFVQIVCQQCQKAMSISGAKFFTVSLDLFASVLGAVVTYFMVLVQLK
In short: (§1)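 Inducible TREx HEK293 cells stably carry Myc-tagged Orco plus V5-tagged receptor; non-induced wells serve as control. Cells loaded 30 min RT with 1 µM Fluo4-AM, 0.2% pluronic, in DPBS (Ca2+, Mg2+, 1 mM probenecid, pH 7.1); fluorescence read 1 min after ligand. Screen at 30 µM; dose–response from 150 µM, 1/2 dilutions; Orco agonist 50 µM; 0.5% DMSO vehicle. Triplicate wells, three experiments; EC50 (95% CI) by nonlinear fit.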

[2] = test system: E. semipurpurella males; conditions: cited from earlier work; for Attraction of E. semipurpurella: sex pheromone components, males but not females, ref Larsson etal. 2002; for Effect on male sex pheromone attraction: ref Kozlov etal. 1996
[3] = biological target: T2, EsemOR5 (Eriocrania semipurpurella, UniProt A0A2H4NTA6); test: Fluorescent calcium assay, HEK293 cells expressing EsemOrco and EsemOR5; type: cell-based; conditions: for Response of EsemOR5-expressing cells in screening: compounds screened at 30 µM
T2 sequence (A0A2H4NTA6 1-419): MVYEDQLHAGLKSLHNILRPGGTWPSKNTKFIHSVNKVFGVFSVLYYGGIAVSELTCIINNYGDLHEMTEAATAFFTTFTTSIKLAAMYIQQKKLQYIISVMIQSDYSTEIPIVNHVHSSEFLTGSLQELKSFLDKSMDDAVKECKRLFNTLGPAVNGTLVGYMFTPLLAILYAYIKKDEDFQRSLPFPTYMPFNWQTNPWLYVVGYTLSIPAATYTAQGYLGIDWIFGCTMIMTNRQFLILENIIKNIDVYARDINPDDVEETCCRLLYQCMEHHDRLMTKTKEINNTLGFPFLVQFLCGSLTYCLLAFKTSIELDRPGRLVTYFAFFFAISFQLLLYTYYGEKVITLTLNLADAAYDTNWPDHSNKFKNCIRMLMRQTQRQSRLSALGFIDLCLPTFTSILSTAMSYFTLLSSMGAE
T2 sequence (A0A2H4NT96 1-482 partner): T1 sequence (A0A2H4NT96 1-482 partner)
In short: as §1

[4] = test system: E. sangii; conditions: ref Kozlov etal. 1996; cited from earlier work
[5] = test system: EsemOR4; test: Fluorescent calcium assay, HEK293 cells expressing EsemOrco and EsemOR4; type: cell-based, Eriocrania semipurpurella; conditions: EsemOrco + EsemOR4 cell line, 50 μM, induced cells
In short: as §1

[6] = test system: EsemOR6; test: Fluorescent calcium assay, HEK293 cells expressing EsemOrco and EsemOR6; type: cell-based, Eriocrania semipurpurella; conditions: EsemOrco + EsemOR6 cell line, 50 μM, induced cells
In short: as §1

[7] = biological target: T3, EsemOR1 (Eriocrania semipurpurella, UniProt A0A2H4NTA3); test: Fluorescent calcium assay, HEK293 cells expressing EsemOrco and EsemOR1; type: cell-based
T3 sequence (A0A2H4NTA3 1-412): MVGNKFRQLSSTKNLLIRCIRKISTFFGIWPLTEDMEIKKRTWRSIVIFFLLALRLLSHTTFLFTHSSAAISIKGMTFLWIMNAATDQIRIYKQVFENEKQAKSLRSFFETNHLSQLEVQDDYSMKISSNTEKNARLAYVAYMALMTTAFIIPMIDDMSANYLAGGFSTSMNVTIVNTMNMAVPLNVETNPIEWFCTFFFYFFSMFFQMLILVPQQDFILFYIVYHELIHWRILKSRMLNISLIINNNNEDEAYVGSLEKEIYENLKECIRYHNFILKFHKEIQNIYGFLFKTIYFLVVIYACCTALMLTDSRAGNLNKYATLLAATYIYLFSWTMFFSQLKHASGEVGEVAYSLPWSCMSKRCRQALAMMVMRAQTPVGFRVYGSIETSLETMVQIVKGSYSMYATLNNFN
T3 sequence (A0A2H4NT96 1-482 partner): T1 sequence (A0A2H4NT96 1-482 partner)
In short: as §1

| Response of EsemOR3-expressing cells in screening ([1]; induced cells) | Response of EsemOR5-expressing cells in screening ([3]; induced cells) | SMILES | also measured |
| --- | --- | --- | --- |
| less so | Weaker responses | CC/C=C\CCC[C@@H](C)O [(2R, 6Z)-6-nonen-2-ol, (2R,6Z)-6-Nonen-2-ol] | Attraction of E. semipurpurella [2]: attractive to males |
| – | responded | CCCCCCOC(C)=O [Hexyl acetate] | – |
| less so | Weaker responses | CCCCCCC[C@H](C)O [(S)-Nonan-2-ol] | – |
| – | – | CCc1ccc(NC(=O)CSc2nnc(-c3cccnc3)n2CC)cc1 [VUAA1] | Response to Orco agonist (positive control) ([1]; EsemOrco + EsemOR3 cell line, 50 μM, induced cells): elicited responses in induced cells; Response to Orco agonist (positive control) [5]: elicited responses in induced cells; Response to Orco agonist (positive control) [6]: elicited responses in induced cells; Response to Orco agonist (positive control) ([7]; EsemOrco + EsemOR1 cell line, 50 μM, induced cells): elicited responses in induced cells; Response to Orco agonist (positive control) ([3]; EsemOrco + EsemOR5 cell line, 50 μM, induced cells): elicited responses in induced cells |
| responded most strongly | – | CC/C=C\CCC[C@H](C)O [(2S,6Z)-6-Nonen-2-ol] | EC50 [1]: 560 nM; Attraction of E. semipurpurella [2]: attractive to males; Response of EsemOR5-expressing cells in screening ([3]; induced cells, listed as (2 S, 6Z)-6-nonen-2-ol): activated the OR |
| – | – | C=C1CC/C=C(\C)CC[C@@H]2[C@@H]1CC2(C)C [β-caryophyllene, β-Caryophyllene] | EC50 [7]: 2430 nM; Response of EsemOR1-expressing cells in screening ([7]; induced cells, compounds screened at 30 µM): responded |
| less so; also recorded: more weakly | Weaker responses | CCCCCCCC(C)=O [Nonan-2-one] | Effect on pheromone attraction ([2]; E. semipurpurella, low concentration, ref Larsson etal. (2002)): increases pheromone attraction; Effect on male sex pheromone attraction ([2]; E. semipurpurella): antagonize male sex pheromone attraction |
| responded to a lesser extent | – | CC(C)=CCC[C@@H](C)O [(R)-6-methyl-5-hepten-2-ol, (R)-6-Methyl-5-hepten-2-ol] | – |
| responded to a lesser extent | – | CCCCCCCCC(C)O (stereo not shown) [2-Decanol] | – |
| responded to a lesser extent | – | CCCCCC(O)CC (stereo not shown) [3-Octanol] | – |
| responded to a lesser extent | responded | CCCCCCC(C)=O [2-Octanone] | – |
| – | responded | CCC/C=C/COC(C)=O [(E)-2-Hexenyl acetate] | – |
| responded to a lesser extent | responded | CCCCCCC(C)O (stereo not shown) [2-Octanol] | – |
| responded to a lesser extent | responded | CC/C=C\CCOC(C)=O [(Z)-3-Hexenyl acetate] | – |

| SMILES | Response of EsemOR3-expressing cells in screening ([1]; induced cells) | Response of EsemOR5-expressing cells in screening ([3]; induced cells) | also measured |
| --- | --- | --- | --- |
| CC/C=C\CCCC(C)=O [(Z)-6-Nonen-2-one] | less so; also recorded: responded to some extent | responded most strongly | Effect on male sex pheromone attraction ([2]; E. semipurpurella): antagonize male sex pheromone attraction; Behavioural effect in E. sangii [4]: antagonist; EC50 [3]: 430 nM |
| CCCCC[C@H](C)O [(S)-Heptan-2-ol] | less so; also recorded: responded to some extent | – | – |

— PMC5850608 (Molecular Biology and Evolution, 2017)
